The text below walks through data of ChEMBL document CHEMBL1147901, “Anticancer, neuroprotective activities and computational studies of 2-amino-1,3,4-thiadiazole based compound” (Bioorg Med Chem, 2007).

Test [1] relates to C6. The test can be described thus: Antiproliferative activity against rat glioma C6 cells assessed as decreased cell division after 48 hrs. The class given is functional, cell-based. The note with it: C6, 48 h. The procedure, abridged:
(§1)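 BrdU ELISA. Cells seeded at 2 × 10^4 (A549) or 1 × 10^4 (C6) per well. Next day, fresh medium containing serial dilutions (5–50 µM) was added for 48 h. Cells were then labelled with 10 µM BrdU for 2 h, fixed/denatured 30 min, probed with peroxidase anti-BrdU and developed with TMB. Stopped with 1 M H2SO4, A450. Mean normalized OD ±SEM of 5–8 trials, linear regression.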

The next test relates to SK-N-AS. As to the kind of experiment: Antiproliferative activity against human SK-N-AS cells at 25 uM after 96 hrs by MTT assay. The class given is functional, cell-based. Summed up:
(§2)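 MTT viability. Seeded per well at 0.5 × 10^4 (C6), 1 × 10^4 (TE671, A549) or 3 × 10^4 (HT-29, SK-N-AS). Next day exposed to serial dilutions (5–100 µM) in fresh medium with 10% FBS at 37 °C, 5% CO2 for 96 h. MTT (5 mg/mL) for 4 h, formazan dissolved overnight in 10% SDS/0.01 N HCl, A570. Threshold concentration giving antiproliferative effect recorded.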
(In general: Tetrazolium assays rely on reduction of a dye to a coloured formazan, in cell work by metabolically active cells.)

A further test deals with HT-29. The test can be described thus: Antiproliferative activity against human HT29 cells at 5 uM after 96 hrs by MTT assay. It counts as functional, cell-based. The note with it: HT-29, 96 h. The procedure, abridged:
as §2

Test [2] deals with A549. As to the kind of experiment: Antiproliferative activity against human A549 cells at 10 uM after 96 hrs by MTT assay. It counts as functional, cell-based. The note with it: A549, 96 h. The procedure, abridged:
as §2

Test [3] is filed under the species Rattus norvegicus. As to the kind of experiment: Neuroprotective activity against serum deprivation induced neurotoxicity in rat cortical neurons. It counts as functional. Summed up:
(§3)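 Cortical neurons from E18 Wistar rat fetuses, plated at 5 × 10^5 cells/mL on poly-L-lysine in B-27/Neurobasal medium and grown to 14 days. Insult was glutamate (500 µM) or serum deprivation (Neurobasal without B-27), alone or with 10 or 25 µM compound, for 48 h. MTT read-out as mean normalized OD ±SEM of 4–8 trials.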

Test [4] relates to C6. The test can be described thus: Antiproliferative activity against rat glioma C6 cells at 25 uM after 96 hrs by MTT assay. It counts as functional, cell-based. As to conditions: C6, 96 h. Summed up: as §2
Test [5] is filed under the species Rattus norvegicus. The test can be described thus: Neuroprotective activity against glutamate-induced neurotoxicity in rat cortical neurons. It counts as functional. The procedure, abridged: as §3
The test system of the next test is TE-671. The test can be described thus: Antiproliferative activity against human TE671 cells at 10 uM after 96 hrs by MTT assay. The class given is functional, cell-based. As to conditions: TE-671, 96 h. Summed up:
as §2

In test [6] the test system is A549. As to the kind of experiment: Antiproliferative activity against human A549 cells assessed as decreased cell division after 48 hrs. The note with it: A549, 48 h. The class given is functional, cell-based. Summed up:
as §1

In test [7] the test system is C6. The test can be described thus: Inhibition of rat glioma C6 cell migration at 5 uM after 24 hrs. It counts as functional, cell-based. Summed up: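 Scratch-wound assay. 1 × 10^6 C6 cells were plated per 4-cm dish. Next day the monolayer was scratched with a pipette tip and rinsed twice with PBS. Fresh medium alone or with 5 µM compound for 24 h, then May-Grünwald–Giemsa staining. Cells migrated into the wound were counted on micrographs as mean per field ±SEM over 50 wound areas from four micrographs; Student's t test.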

Activity calls are given as the source filed them.

Usually IC50 stands for the midpoint of a concentration-inhibition curve.

Take `Oc1ccc(-c2nnc(Nc3ccc(F)cc3)s2)c(O)c1`: the IC50 in the test on C6 [1] was found to be 23.5 µM; in the test with SK-N-AS, 54.7 µM; in the test on HT-29, 33.1 µM; with A549 [2] it was 22.8 µM; in the test with C6 [4] it was 27.3 µM; in the test with TE-671, 26 µM. For the same compound, the IC50 with A549 [6] turned out to be 13.7 µM. Also, the Activity entry in the test filed under Rattus norvegicus [3] and in the test filed under Rattus norvegicus [5] was “Dose-dependent effect” each time. Also, the result in the test on C6 [7] was Active.
